Drawing on PubChem BioAssay AID623965 (Broad Institute, 2012), this text covers AC50 for eight compounds.

Several values for one entry are separate records, joined by “and”; a condition that tells them apart may be missing. Identical values can stand only once.

In general, AC50 refers to the midpoint of the concentration-response curve, whichever way the signal moves.

The test system of the assay is Candida glabrata growth in glycerol medium, OD600, 48 h. The assay is described as follows: single-agent C. glabrata growth inhibition on glycerol, dose response, glycerol carbon source, dry powder, plate reader, set 3 (AID 623965). An outline of the steps:
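system = Candida glabrata yeast cells | medium = CSM synthetic medium with glycerol as carbon source | times = 48 h static incubation at 30 °C, humidified | detection = optical density at 600 nm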
For the compound `CCOC(=O)N1C(=O)C2(CCCCC2)N(c2ccccc2)C1=S`, the half-maximal activity concentration (AC50) was 0.0335 µM.
In the case of `CCOC(=O)N1C(=O)C2(CCCCC2)N(c2ccc(F)cc2)C1=S` it was 0.0113 µM; in that of `CCOC(=O)N1C(=O)C2(CCCCC2)N(c2ccc(C)cc2)C1=S`, 0.0576 µM and 0.0553 µM; in that of `CC1/C=C/C=C\C=C\C=C\C=C\C=C\C=C\C(O[C@H]2OC(C)C(O)C(N)C2O)CC2OC(O)(CC(O)CC(O)C(O)CCC(O)CC(O)CC(=O)OC(C)C(C)C1O)CC(O)C2C(=O)O` (stereo partly drawn), 1.41 µM.
Consider `CCOC(=O)N1C(=O)C2(CCCCC2)N(c2ccc(Cl)cc2)C1=S`, for which the half-maximal activity concentration (AC50) is 0.0297 µM.
For `C/C=C/[C@@H]1[C@H]2C[C@@H](C)CC[C@@H]2C(C)=C[C@H]1C(=O)c1c(O)c(-c2ccc(O)cc2)c[nH]c1=O`, the AC50 is 2.94 µM.
For `CCOC(=O)N1C(=O)C2(CCCCC2)N(c2ccc(C#N)cc2)C1=S` the value was 0.0398 µM; for `CCOC(=O)N1C(=O)C2(CCCCC2)N(c2cccc(C)c2)C1=S`, 0.0386 µM.
